Shown are actives, neighbours in structure and some others; about 3.8% of the full set was active somewhere.
Kir21 block: inhibitors of mouse Kir2.1 inward-rectifier potassium channel | P35561 | HEK293-Kir2.1, FluxOR thallium flux fluorescence; stronger effect = lower value | B-score at 10 µM | hit rate 0.85% among 310,000;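 active means fluorescence ratio B-score at or below minus 3 SD of library scores, with starting-brightness B-score within 2 SD, cut at about -4.2 in these data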;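 further: channel flux triggered by added potassium and thallium sulfate stimulus; B-score of peak minus minimum fluorescence over baseline after thallium stimulus; more negative B-score means stronger Kir2.1 block with less thallium influx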
KCNQ1 act: potentiators or activators of human KCNQ1 potassium channel. CHO-K1 KCNQ1, thallium flux FluxOR fluorescence; stronger effect = higher value. B-score at 10 µM. hit rate 0.35% among 310,000. AID 2648;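 active means fluorescence ratio B-score, a plate-corrected score, at least three library SD, with initial intensity B-score within 5 SD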
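Schedule – 37 °C overnight plating, 90-min dark dye load, 20-min compound pretreatment · System – stable KCNQ1 CHO-K1 line · Probe or stimulus – thallium- and potassium-containing depolarizing buffer · Measured by – kinetic FluxOR fluorescence, 10 s baseline plus 110 s post-stimulus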
KCNK3 block: human KCNK3 channel inhibition, primary screen | O14649 | CHO-KCNK3 thallium flux, FluxOR fluorescence; stronger effect = lower value | B-score at 10 µM | hit rate 0.84% among 340,000;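 active means B-score under library mean minus 4 SD, starting fluorescence ratio at most library mean plus 5 SD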;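 further: more negative B-score means stronger inhibition of thallium flux through KCNK3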
KCNQ1 block: blocks the human KCNQ1 potassium channel | P51787 | hit rate 1.3% among 310,000 | B-score at 10 µM | CHO-K1 KCNQ1, FluxOR thallium flux fluorescence; stronger effect = higher value;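 active means compounds whose thallium flux B-score, printed positive for inhibition, exceeds three library SD while starting fluorescence stays within three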;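 further: channel opened by potassium depolarization with thallium stimulus after 20 min compound exposure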
KCNK9 block: human KCNK9 channel inhibition | Q9NPC2 | hit rate 1.2% among 310,000 | HEK293 KCNK9, FluxOR thallium flux fluorescence; stronger effect = lower value | B-score at 10 µM;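 active means ratio B-score over 3 SD below the library mean, with starting fluorescence within 5 SD of its mean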;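 further: negative B-score means less thallium flux so channel inhibition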
Target sequence (Q9NPC2 whole entry, looked up): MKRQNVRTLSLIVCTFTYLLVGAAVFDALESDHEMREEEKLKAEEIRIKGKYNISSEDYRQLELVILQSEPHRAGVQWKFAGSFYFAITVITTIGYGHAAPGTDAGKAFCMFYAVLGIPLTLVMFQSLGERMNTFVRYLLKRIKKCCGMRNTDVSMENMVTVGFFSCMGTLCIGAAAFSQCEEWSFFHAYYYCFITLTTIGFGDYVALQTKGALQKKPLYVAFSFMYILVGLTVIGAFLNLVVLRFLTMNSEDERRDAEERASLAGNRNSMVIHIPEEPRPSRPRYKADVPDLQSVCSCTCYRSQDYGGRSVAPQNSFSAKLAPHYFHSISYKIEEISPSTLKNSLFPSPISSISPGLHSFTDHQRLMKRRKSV
hERG protect: hERG (human) protection from proarrhythmic block; hit rate 0.51% among 310,000; activation (rescue from dofetilide block), less the hit threshold, % at 10 µM; Q12809; CHO-hERG, FluxOR thallium flux, dofetilide IC70 present;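 active means activation above the mean of controls blocked by dofetilide plus 5 SD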;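 further: thallium influx through hERG after potassium depolarization seen as dye fluorescence rise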
Large screens that a line does not name were inactive.

COc1ccc(/C=N\N2CCN(Cc3ccccc3Cl)CC2)cc1	none
COc1cccc2sc(Nc3nc(-c4cc5ccccc5oc4=O)cs3)nc12	KCNK9 block -7.3
N#C/C(=C\c1ccc(-c2ccc([N+](=O)[O-])cc2)o1)C(=O)Nc1nc(-c2cccs2)cs1	none
OC(CNCc1ccccc1F)(c1ccc(F)cc1)c1ccc(F)cc1	KCNK9 block -7.03
O=C(Nc1ccc(Cl)cc1)N1CCC(c2nc(-c3cccs3)no2)CC1	KCNQ1 block 6
Cc1ccc(OCCN2C(=O)c3ccccc3C2=O)c([N+](=O)[O-])c1	KCNQ1 act 9
COc1ccc(C[C@H]2CN3C(=NC[C@@H]3Cc3ccccc3)N2C[C@H](C)NC(=O)CCC2CCCCC2)cc1	Kir21 block -7.33 (no result: KCNK3 block)
O=C(O)CCCN1C(=O)/C(=C/c2cn(-c3ccccc3)nc2-c2cccs2)SC1=S	none
CCNc1nc(NCC)n2c(SCC(=O)Nc3c(C)cccc3C)nnc2n1	none
CC1C[C@@]2(NC(=O)NC2=O)C(C)CN1C (stereo partly specified)	none
O=C(Nc1ncc(S(=O)(=O)c2ccc([N+](=O)[O-])cc2)s1)c1ccccc1F	none
COc1cc(C(=O)NS(=O)(=O)c2ccccc2C)ccc1Cc1cn(C)c2ccc(NC(=O)OC3CCCC3)cc12	KCNQ1 block 10 (no result: KCNK3 block)
CCc1ccc2c(c1)c(N=NC1=NC(=O)CS1)c(O)n2C	KCNQ1 act 13
Cc1c(C(=O)NC2CCN(Cc3ccccc3)C2)oc2c(Cl)cccc12 (stereo unspecified)	Kir21 block -9.9
Cc1ccccc1NS(=O)(=O)c1cc(C(=O)NCCSC2CCCCC2)ccc1C	KCNK9 block -8
Cc1cccc(OC(=O)NCCOC(=O)N(O)c2ccc(Cl)cc2)c1	KCNQ1 block 6
Oc1ccc(CNc2ccccc2F)c2cccnc12	KCNQ1 block 7
CCN(CC)c1nc2ccccc2c(N)c1-c1ccccc1	Kir21 block -5.1
O=S(=O)(c1ccccc1)N1CCCC1c1nc2ccccc2s1 (stereo unspecified)	Kir21 block -4.5
CCNC(=S)N(Cc1c(C)noc1C)c1ccccc1	none
S=c1nc(Cc2ccccc2)[nH]c2ccccc12	KCNQ1 act 48, hERG protect 44
CCOC(=O)/C(=C/C=C1\Sc2cc(C)c(C)cc2N1CC)C(C)=O	KCNQ1 block 13
CCCCNC(=S)N(Cc1c(C)noc1C)c1ccccc1	Kir21 block -5.4
C[C@@H](CN1C2=NC[C@H](Cc3ccccc3)N2C[C@H]1Cc1ccc(O)cc1)NC(=O)CCC1CCCCC1	Kir21 block -4.49
COc1ccc(F)cc1S(=O)(=O)N1CCN(c2ccccn2)CC1	none
COc1ccc2[nH]cc(CCn3ccc(O)c(C/C=C/c4ccccc4)c3=O)c2c1	none
Cc1ccc(CNCC(O)(c2ccccc2)c2ccc(F)cc2)cc1 (stereo unspecified)	Kir21 block -8.9
O=C1CSC(=S)N1/N=C/c1ccc(O)c(O)c1O	none
COC(=O)C1=C(C)N(Cc2ccccc2)C(=NCC(C)C)N[C@H]1c1ccccc1	Kir21 block -8.17 (no result: KCNK3 block)
Cc1ccc(Cn2nnc3c(=O)n(CC(=O)N4CCN(c5ccccc5)CC4)cnc32)cc1	none
COc1ccc(C(=O)On2c(-c3ccc(Br)cc3)nc3ccccc3c2=O)cc1	KCNQ1 act 10
CN(CC(CC(=O)Nc1nncs1)c1ccccc1)S(=O)(=O)c1ccccc1 (stereo unspecified)	none
Cc1ccc(S(=O)(=O)c2cccc(S(=O)(=O)N3CCOCC3)c2)cc1S(=O)(=O)N1CCOCC1	none
O=C(c1cc(COc2cccc3cnccc23)on1)N1CCC(c2ccccc2Cl)C1 (stereo unspecified)	none
COc1ccc(NC(=O)CN2CCN(c3ccccn3)CC2)cc1Cl	none
CCOc1ccc(CCNC(=O)c2cc(-c3ccccc3)c(N3CCOCC3)s2)cc1	none
O=C(c1ccc(N2CCCCCC2)c([N+](=O)[O-])c1)N1CCc2ccccc21	KCNK9 block -7.4 (no result: KCNK3 block)
O=C1C2C(C(=O)N1c1nccs1)C1C=CC2C12CC2 (stereo unspecified)	none
CCN(CC(=O)NC1CC1)S(=O)(=O)c1ccc(C)cc1	none
O=C(O)CSc1cccc2cccnc12	none
CCN(Cc1ccccc1)S(=O)(=O)c1ccc(C(=O)N(CCCN(C)C)c2nc3c(C)c(C)ccc3s2)cc1	Kir21 block -4.5, KCNQ1 block 8

Assay outcomes deposited in PubChem BioAssay by Johns Hopkins Ion Channel Center.
